Experimental data reported in ChEMBL document CHEMBL3045555, “Structure elucidation and antifungal activity of an anthracycline antibiotic, daunomycin, isolated from Actinomadura roseola” (J Agric Food Chem, 2000).
Active and inactive are the calls of the source. The rule behind the calls is not given here.

Assays:
[1] = tested on: Phytophthora capsici; experiment: Antifungal activity against Phytophthora capsici in pepper plants assessed as decrease in Phytophthora blight disease at 100 ug/ml; format: functional, organism-based
How it was run: (§1)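 Pepper plants raised at 28 °C with 16 h light per day. Antibiotic in methanol, diluted, was sprayed onto plants at first-branch stage 1 day before inoculation. Stems were slit 1 cm above soil and covered with cotton soaked in 1 × 105 zoospores mL-1 P. capsici, then taped. Disease was rated daily on a 0–5 severity scale; values are means of 10 plants per treatment.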

[2] = tested on: Phytophthora capsici; experiment: Antifungal activity against Phytophthora capsici in pepper plants assessed as decrease in Phytophthora blight disease at 50 ug/ml; format: functional, organism-based; how it was run: as §1

COCC(=O)N(c1c(C)cccc1C)C(C)C(=O)OC (configuration not stated)
Activity [1]: Active | Activity [2]: Active
